Calls of active or inactive are those of the source. The calls are words filed in the database; no cut-off is given here.
Legend:
Homo sapiens = organism: Homo sapiens; test: (§1) Displacement of protein A from human IgG antibody by competitive ELISA
In short: (§2)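 Competitive ELISA in which test compounds compete with protein A for binding to human IgG; IC50 determined in PBS.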

[1] = as §1; in short: as §2
Mus musculus [2] = test: Effect on oxazolone-induced delayed type hypersensitivity in mouse assessed as ear thickness at 50 mg/kg, iv after 7 days challenged with oxazolone on day 3; format: functional
In short: (§3)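 Mice dosed intravenously with vehicle or test compound at 50 mg/kg on days 0, 1 and 2. Oxazolone (50 ll) applied to the right ear surface, first challenge day 3, second day 10. Ear thickness measured days 4–7 and 11–14; redness and crust formation also observed. Mice sacrificed day 14.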

Mus musculus [3] = test: Effect on oxazolone-induced delayed type hypersensitivity in mouse assessed as ear thickness at 50 mg/kg, iv after 14 days challenged with oxazolone on day 10; format: functional; in short: as §3
Rattus norvegicus [4] = test: Reduction in synovitis damage in Freund's adjuvant-induced arthritis Lewis rat model at 25 mg/kg, iv after 21 days relative to control; format: functional; parameters: scale not given: the % may be the effect or the level left
In short: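 Female Lewis rats; arthritis induced by footpad injection of lyophilized Mycobacterium butyricum in mineral oil, monitored for 3 weeks. Intravenous dosing on days −3, −2, −1 pre-adjuvant and days 10, 11, 12 post-adjuvant; body weight recorded. Arthritis (inflammatory) index derived from joint circumference in mm via a geometric formula; incidence and severity scored.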

Rattus norvegicus [5] = test: Reduction in synovitis damage in Freund's adjuvant-induced arthritis Lewis rat model at 50 mg/kg, po after 21 days relative to control; format: functional; parameters: scale not given: the % may be the effect or the level left
Mus musculus [6] = test: Effect on oxazolone-induced delayed type hypersensitivity in mouse assessed as ear thickness at 50 or 150 mg/kg, po after 7 days challenged with oxazolone on day 3; format: functional, organism-based; parameters: dose 150 mg/kg
In short: (§4)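 Oxazolone DTH protocol: 50 ll oxazolone applied to the right ear surface, challenged day 3 and day 10. Ear thickness measured days 4–7 and 11–14. Compound given orally at 50 or 150 mg/kg daily from day 0 to day 13. Hydrocortisone served as comparator.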

Mus musculus [7] = test: Effect on oxazolone-induced delayed type hypersensitivity in mouse assessed as ear thickness at 50 or 150 mg/kg, po after 14 days challenged with oxazolone on day 10; format: functional, organism-based; parameters: dose 150 mg/kg; in short: as §4

Compound	IC50 [1]	further results
Nc1ccc(CCn2cnc3c(NC4CCCC(N)C4)ncnc32)cc1 (configuration not stated)	–	Activity (Homo sapiens): inactive
Nc1cccc(Nc2ncnc3c2ncn3CCOc2ccc(Cl)cc2)c1	0.5 µM	–
COc1cccc(Nc2ncnc3c2ncn3CCc2ccc(N)cc2)c1	–	Activity (Homo sapiens): inactive
Nc1cccc(Nc2ncnc3c2ncn3CCOc2ccc(F)cc2)c1	0.3 µM	–
Nc1cccc(Nc2ncnc3c2ncn3CCOc2ccccc2)c1	0.2 µM	–
Nc1cccc(Nc2ncnc3c2ncn3Cc2ccc(Cl)cc2)c1	0.5 µM	–
Nc1cccc(Nc2ncnc3c2ncn3Cc2cccc(F)c2)c1	1.8 µM	–
Nc1cccc(Nc2ncnc3c2ncn3CCc2cccc(F)c2)c1	0.5 µM	–
Nc1cccc(Nc2ncnc3c2ncn3Cc2cccc(Cl)c2)c1	0.4 µM	–
Nc1cccc(CCn2cnc3c(Nc4cccc(N)c4)ncnc32)c1	5.1 µM	–
Nc1cccc(Nc2ncnc3c2ncn3CC2CC2)c1	0.4 µM	–
CC(c1cccc(F)c1)n1cnc2c(Nc3cccc(N)c3)ncnc21 (configuration not stated)	0.2 µM	–
Nc1ccc(CCn2cnc3c(NC4CCNC4)ncnc32)cc1 (configuration not stated)	–	Activity (Homo sapiens): inactive
Nc1ccc(CCn2cnc3c(Nc4cccc(F)c4)ncnc32)cc1	–	Activity (Homo sapiens): inactive
COC(=O)c1ccc(Cn2cnc3c(Nc4cccc(N)c4)ncnc32)cc1	0.3 µM	–
Nc1cccc(Nc2ncnc3c2ncn3Cc2ccc(F)cc2)c1	1.7 µM	–
Nc1ccc(CCn2cnc3c(N4CCNCC4)ncnc32)cc1	–	Activity (Homo sapiens): inactive
Nc1cccc(Nc2ncnc3c2ncn3CCc2ccccc2)c1	2.3 µM	–
NCCNc1nc(Nc2cccc(N)c2)c2ncn(CCc3ccc(N)cc3)c2n1	–	Activity (Homo sapiens): inactive
Nc1cccc(Nc2ncnc3c2ncn3CCCOc2ccccc2)c1	0.6 µM	–
CN(Cc1cnc2nc(N)nc(N)c2n1)c1ccc(C(=O)N[C@@H](CCC(=O)O)C(=O)O)cc1 [METHOTREXATE]	–	Activity (Mus musculus [2]): 0.17 mm; Activity (Mus musculus [3]): 0.46 mm; Activity (Rattus norvegicus [4]): 20%
Nc1ccc(CCn2cnc3c(NCC4CCCNC4)ncnc32)cc1 (configuration not stated)	–	Activity (Homo sapiens): inactive
Nc1cccc(Nc2ncnc3c2ncn3CCc2ccc3ccccc3c2)c1	12.5 µM	–
Nc1ccc(CCn2cnc3c(Nc4cccc(N)c4)nc(NCCCCO)nc32)cc1	–	Activity (Homo sapiens): inactive
Nc1cccc(Nc2ncnc3c2ncn3CCc2ccc(O)cc2)c1	–	Activity (Homo sapiens): inactive
Nc1ccc(CCn2cnc3c(Nc4cccc(N)c4)nc(F)nc32)cc1	–	Activity (Homo sapiens): inactive

More lines, main results first:

IC50 [1]	Compound	further results
14 µM	CC(Nc1nc(Nc2cccc(N)c2)c2ncn(CCc3ccc(N)cc3)c2n1)c1cccc(N)c1 (configuration not stated)	–
2.3 µM	Nc1ccc(CCn2cnc3c(Nc4cccc(N)c4)nc(NC4CCC4)nc32)cc1	–
22 µM	CC(C)CNc1nc(Nc2cccc(N)c2)c2ncn(CCc3ccc(N)cc3)c2n1	–
1.5 µM	Cc1ccc(CCn2cnc3c(Nc4cccc(N)c4)ncnc32)cc1	–
4.8 µM	Nc1ccc(CCn2cnc3c(Nc4cccc(N)c4)nc(NCCCCCCO)nc32)cc1	–
3.6 µM	Nc1cccc(Nc2ncnc3c2ncn3CCc2ccc(Cl)cc2)c1	–
1.1 µM	CC(C)Nc1nc(Nc2cccc(N)c2)c2ncn(CCc3ccc(N)cc3)c2n1	–
64 µM	Nc1ccc(CCn2cnc3c(Nc4cccc(N)c4)nc(NCCO)nc32)cc1	–
0.6 µM	Nc1ccc(CCn2cnc3c(Nc4cccc(N)c4)nc(NCC4CC4)nc32)cc1	–
0.2 µM	Nc1ccc(CCn2cnc3c(Nc4cccc(N)c4)nc(NC4CCCC4)nc32)cc1	–
0.6 µM	Nc1cccc(Nc2ncnc3c2ncn3CCc2ccc(F)cc2)c1	–
13 µM	Nc1ccc(CCn2cnc3c(Nc4cccc(N)c4)nc(N)nc32)cc1	–
1.8 µM	Nc1ccc(CCn2cnc3c(Nc4cccc(N)c4)nc(NCc4ccccc4)nc32)cc1	–
13 µM	Nc1ccc(CCn2cnc3c(Nc4cccc(N)c4)nc(NC4CC4)nc32)cc1	–
1 µM	Nc1ccc(CCn2cnc3c(Nc4cccc(N)c4)ncnc32)cc1	Activity (Rattus norvegicus [5]): 30%; Activity (Mus musculus [2]): 0.19 mm; Activity (Mus musculus [6]): Active; Activity (Mus musculus [7]): Active; Activity (Mus musculus [3]): 0.56 mm; Activity (Rattus norvegicus [4]): 25%
9 µM	Nc1ccc(CCn2cnc3c(Nc4cccc(N)c4)nc(NC4CCCCC4)nc32)cc1	–
0.2 µM	Nc1ccc(Cn2cnc3c(Nc4cccc(N)c4)ncnc32)cc1	–
6 µM	CC(C)(C)CNc1nc(Nc2cccc(N)c2)c2ncn(CCc3ccc(N)cc3)c2n1	–

From ChEMBL document CHEMBL1139250, “2,6,9-Trisubstituted purine derivatives as protein A mimetics for the treatment of autoimmune diseases” (Bioorg Med Chem Lett, 2009)
